Hits are enriched below; roughly 3.5% of the tested compounds scored in any of these assays.
MEKK2mut PB1 HTS: signal of MEK5 binding to mutant human MEKK2 PB1 domain | bead flow cytometry, Alexa488-MEK5 binding to MEKK2 mutant | percent response, % at 10 µM | hit rate 0.35% among 290,000 | AID 1530; in the data active = percent response above about 24%, passing the limit was not always enough
ABCG2 inh: human ABCG2 inhibition, ABCB1 as counter-screen | IgMXP3 cells, JC-1 efflux, flow cytometry | inhibition, % at 6.6 µM | hit rate 0.1% among 190,000 | AID 1325;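 active = inhibition above 80%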
Target sequence (Q9UNQ0 whole entry, looked up): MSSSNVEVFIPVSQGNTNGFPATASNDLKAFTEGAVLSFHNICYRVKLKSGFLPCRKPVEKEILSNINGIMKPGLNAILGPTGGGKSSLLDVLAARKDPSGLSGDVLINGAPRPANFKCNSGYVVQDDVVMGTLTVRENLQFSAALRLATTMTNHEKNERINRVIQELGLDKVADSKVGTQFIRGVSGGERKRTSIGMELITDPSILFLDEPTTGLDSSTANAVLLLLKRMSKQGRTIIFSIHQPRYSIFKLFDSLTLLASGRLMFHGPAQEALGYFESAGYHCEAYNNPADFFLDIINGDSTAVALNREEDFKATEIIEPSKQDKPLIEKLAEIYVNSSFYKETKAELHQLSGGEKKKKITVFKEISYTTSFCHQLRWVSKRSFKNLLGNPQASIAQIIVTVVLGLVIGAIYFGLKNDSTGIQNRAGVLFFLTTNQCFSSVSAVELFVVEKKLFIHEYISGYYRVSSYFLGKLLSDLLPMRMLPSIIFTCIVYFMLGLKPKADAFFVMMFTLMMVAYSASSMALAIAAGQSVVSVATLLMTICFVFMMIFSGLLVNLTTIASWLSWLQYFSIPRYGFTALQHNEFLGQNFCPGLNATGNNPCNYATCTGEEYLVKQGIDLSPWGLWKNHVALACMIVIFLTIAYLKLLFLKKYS
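System: two drug-resistant human cell lines, ABCG2 and ABCB1; controls: nicardipine high and DMSO low controls; times: 10 min exposure at 25 °C with rotation, no wash; detection: flow cytometry of retained JC-1 fluorescence; read-out basis: percent efflux inhibition, scaled nicardipine 100% to DMSO 0%; doses: one concentration, 6.6 µM final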
ABCB1 block: human ABCB1 inhibition, ABCG2 as counter-screen. inhibition, % at 6.6 µM. AID 1326. hit rate 0.067% among 190,000. CCRF-Adr cells, JC-1 efflux, flow cytometry; in the data active = inhibition above about 40%;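 note: higher value means more JC-1 retained so stronger ABCB1 efflux block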
MEKK3 PB1 HTS: raises or lowers MEK5 binding to the human MEKK3 PB1 domain; bead-based flow cytometry, Alexa488-MEK5 binding to MEKK3; actives lie on both sides; 0 = blocked by unlabeled MEK5, 100 = vehicle; binding response (% of control), % at 10 µM; hit rate 1.4% among 290,000; AID 1529;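 active = binding response more than 3 SD above or below the average of its plate-row segment, actives on both sides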;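 note: Alexa488 bead fluorescence after subtracting the streptavidin-only scavenger bead signal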
MEKK2wt PB1 HTS: raises or lowers MEK5 binding to wildtype human MEKK2 PB1 domain. Q9Y2U5. bead flow cytometry, Alexa488-MEK5 binding to MEKK2 WT; actives lie on both sides. binding response (% of control), % at 10 µM. hit rate 1.1% among 290,000. AID 1531; in the data active = binding response below about 67% or above about 130%
WT yeast gro inh: growth inhibition of WT yeast, mitochondrial fusion screen; mitochondrial fusion phenotypic screen, WT strain; inhibition, % at 10 µM; hit rate 2.1% among 190,000; AID 1362; in the data active = inhibition above about 58%; tested in S. cerevisiae
MEKK2wt confirm: raises or lowers MEK5 binding to wildtype human MEKK2, retest | AID 1892 | shares compounds with MEKK3 PB1 HTS | bead flow cytometry, Alexa488-MEK5 binding to MEKK2 WT; actives lie on both sides | binding response (% of control), % at 10 µM | hit rate 2.4% among 5,900; in the data active = binding response below about 16% or above about 210%; inactive = in between
MEKK2mut confirm: signal of MEK5 binding to mutant human MEKK2, retest | bead flow cytometry, Alexa488-MEK5 binding to MEKK2 mutant | shares compounds with MEKK3 PB1 HTS | hit rate 2% among 5,900 | percent response, % at 10 µM | AID 1893; in the data active = percent response mostly above about 71%, no sharp cut-off; inactive = mostly below about 38%;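 note: higher means compound restores mutant binding toward wildtype level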
MEKK3-MEK5 inh: confirmation of inhibitors of MEK5 binding to human MEKK3 | hit rate 1.8% among 5,900 | shares compounds with MEKK3 PB1 HTS | binding response (% of control), % at 10 µM | AID 1894 | bead flow cytometry, Alexa488-MEK5 binding to MEKK3; stronger effect = lower value;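 active = binding response below 72% of control, or above a set upper limit, though filed actives all read lower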
Numbers stand for hits; - = inactive; . = no result shown; [ ] = another dose, or the depositor's remark.

SMILES	MEKK2mut PB1 HTS	ABCG2 inh	ABCB1 block	MEKK3 PB1 HTS	MEKK2wt PB1 HTS	WT yeast gro inh	MEKK2wt confirm	MEKK2mut confirm	MEKK3-MEK5 inh
C/C(=N\NC(=O)C1CC1)c1ccc2c(c1)OCCO2	-	-	-	4.0[inhibitor]	6.0[inhibitor]	-	-	-	-
Cc1ccc(SCc2cc(=O)[nH]c(/N=C(\N)Nc3cccc4ccccc34)n2)cc1	-	-	-	137	-	-	-	-	-
COc1ccccc1NC(=O)CNC(=O)c1ccccc1	-	-	-	-	-	-	.	.	.
O=C(Nc1cccc(-c2cccc(F)c2)c1)C1CCN(Cc2ccco2)CC1	-	.	.	-	-	.	.	.	.
COc1ccc2cc3c(N)nn(C(=O)c4ccccc4[N+](=O)[O-])c3nc2c1	-	-	-	72[inhibitor]	-	-	-	-	-
O=C(CSc1nc2c(c(=O)n1-c1ccccc1)SCC2)NCC1CCCO1 (stereo not drawn)	-	.	.	-	-	.	.	.	.
COc1ccc(-n2cc(CNCCc3ncc(C)[nH]3)c(-c3ccccc3Cl)n2)cc1	-	-	-	-	153.0	-	-	-	-
CCCC12CN3CCN(CC(C3)/C1=N\NC(=O)c1ccccc1N)C2	-	-	-	154	-	-	-	-	-
COc1cc(SC)ccc1C(=O)N(Cc1ccccc1)c1ccccn1	-	.	.	-	-	.	.	.	.
O=C1c2ccccc2NC2(CCCCC2)N1N=C1CCCCC1	-	-	-	75.0[inhibitor]	-	-	-	-	-
COC(=O)C1=C(C)N(Cc2ccccc2)C(=NCc2ccccc2)N[C@H]1c1cccc(F)c1	35.0	.	.	-	137.0	.	-	-	-
Cc1cc(NC(=O)c2ccc(F)cc2F)n(-c2nc3ccccc3[nH]2)n1	-	-	-	-	-	-	.	.	.
Cn1c(CCNC(=O)c2ccccc2F)nnc1SCC(=O)Nc1nncs1	-	.	.	-	-	.	.	.	.
COc1ccccc1N1CCN(C2CCCN(C(=O)CCc3ccccn3)C2)CC1 (stereo not drawn)	-	.	.	-	-	.	.	.	.
COC(=O)C1=C(C)N(CC2CC2)C(=NCc2cccc(Cl)c2)N[C@H]1c1ccccc1	26.0	.	.	-	-	.	-	-	-
O=C(CCSc1ccccc1)Nc1nnc(-c2cccs2)o1	-	-	-	-	-	-	.	.	.
CC1CCCCC1NC(=O)CCn1ccc2cc(S(=O)(=O)N3CCCC3)ccc21 (stereo not drawn)	-	.	.	-	-	.	.	.	.
COCCn1c(SCC(=O)NCc2ccccc2)nc2ccccc21	-	.	.	-	-	.	.	.	.
Cn1c(CN2CCN(C(=O)c3ccc(F)cc3)CC2)nc2cc([N+](=O)[O-])ccc21	-	-	-	147	-	-	-	-	-
CC(C)/C=N/Nc1nc(-c2ccc(Br)cc2)cs1	-	-	-	-	-	-	.	.	.
O=C(/C=C/c1ccccc1)NC1CCS(=O)(=O)C1 (stereo not drawn)	-	-	-	72.0[inhibitor]	-	-	-	-	-
CCOC(=O)C1C(=O)CC(C)(O)C(C(=O)OCC)C1c1ccc([N+](=O)[O-])cc1 (stereo not drawn)	-	.	.	-	-	.	.	.	.
CCN(CC)c1ccc(/C=N/NC(=O)C(O)(c2ccccc2)c2ccccc2)o1	-	-	-	75.0[inhibitor]	-	-	-	-	-
COc1ccc(Cl)cc1N/C(N)=N/c1nc(CSc2ccc(C)cc2)cc(=O)[nH]1	-	-	-	-	-	-	.	.	.
Cc1ccc(-c2ccc(SCC(=O)c3ccccc3)nn2)cc1	-	-	-	-	63[inhibitor]	-	-	-	-
SMILES	MEKK2mut PB1 HTS	ABCG2 inh	ABCB1 block	MEKK3 PB1 HTS	MEKK2wt PB1 HTS	WT yeast gro inh	MEKK2wt confirm	MEKK2mut confirm	MEKK3-MEK5 inh
Cc1ccc(-n2cnc(N)c2C(=O)c2cccc([N+](=O)[O-])c2)cc1	-	.	.	-	-	.	.	.	.
CC(=O)Nc1ccc(S(=O)(=O)NCC2CCC(C(=O)NCCCN(C)Cc3ccccc3)CC2)cc1 (stereo not drawn)	-	.	.	-	-	.	.	.	.
CCOP(=O)(OCC)C(Nc1cccc(C(F)(F)F)c1)c1ccc(C)cc1 (stereo not drawn)	-	-	-	66[inhibitor]	-	-	-	-	-
CC(=Nc1ccccc1)C1=C(O)CCCC1=O	-	-	-	136	-	-	-	-	-
CN1C2CCC1CC(NS(=O)(=O)c1ccc(C#N)cc1)C2 (stereo not drawn)	-	.	.	-	-	.	.	.	.
Fc1ccc(NC(=S)Nc2ccc(F)c(Cl)c2)cc1Cl	-	-	-	-	-	-	.	.	.
O=C1c2ccccc2C(=O)N1Cc1cnc(N2CCN(c3ccccc3)CC2)s1	-	-	-	-	-	-	.	.	.
C=CCN1c2ccccc2[C@]23C[C@@H](C(=O)OC)N(C(=O)c4cc(C)oc4C)C2=NC(C(=O)OC)=C(C(=O)OC)[C@H]13	-	.	.	-	147	.	-	-	-
Cc1ccc(C2=N/C(=C/c3cccs3)C(=O)N2Nc2ccccc2)cc1	-	.	.	-	52[inhibitor]	-	-	-	-
CCc1cc(OCCOCCN(C)C)ccc1Cl	-	-	-	-	-	-	.	.	.
CN1CCN(CC(=O)N2CCn3c4c(c5cc(C6CCCCC6)ccc53)CCCC42)CC1 (stereo not drawn)	84.0	-	-	-	253.0	-	215.0	-	-
CCC(C)NS(=O)(=O)c1ccc(S(=O)(=O)N(CCc2ccc(OC)c(OC)c2)Cc2cccs2)cc1 (stereo not drawn)	-	-	-	147	-	-	-	-	-
CCCOC(=O)CC1C(=O)NCCN1C(=O)OC(C)(C)C (stereo not drawn)	-	-	-	39.0[inhibitor]	-	-	-	-	-
C=CCSc1nnc(CNC(=O)c2ccccc2C)n1C(C)C	-	-	-	140.0	-	-	-	-	-
CCOC(=O)c1c(C)[nH]c2cc(Br)c(O)cc12	-	-	-	2.0[inhibitor]	2.0[inhibitor]	-	-	-	-
COc1ccc(C(=O)O)cc1NC(=S)NC(=O)/C=C/c1ccc(C(C)C)cc1	-	.	.	-	-	.	.	.	.
CCN(CC)CCNC(=O)c1ccc2c(=O)n(CCc3ccccc3)c(=O)[nH]c2c1	-	-	-	125	135	-	-	-	-
CCCCN1C(=O)CCC(C(=O)O)C1c1ccccc1 (stereo not drawn)	-	-	-	0.0[inhibitor]	-1.0[inhibitor]	-	-	-	-
CCOC(=O)Cc1csc(NC(=O)/C=C/c2cccc(Br)c2)n1	-	-	-	44[inhibitor]	47[inhibitor]	-	-	-	-

Screens from PubChem.
